Converted amounts (≈) assume the structure as drawn. The source made the active and inactive calls. No cut-off for these calls is given here.
Tests used:
Staphylococcus aureus [1] = test: Inhibition of biofilm formation in methicillin-resistant Staphylococcus aureus ATCC 43300 after 24 hrs by crystal violet staining based method; format: functional, organism-based; conditions: for IC50: ATCC 43300, 24 h
Procedure, shortened: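 Read-out is the IC50, taken as the compound concentration that inhibits 50% of MRSA 43300 biofilm formation.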

Klebsiella pneumoniae [2] = test: Antibacterial activity against Klebsiella pneumoniae isolate C3 after 16 hrs by broth microdilution assay
Acinetobacter baumannii [3] = test: Antibacterial activity against Acinetobacter baumannii isolate 3941 after 16 hrs by broth microdilution assay; format: organism-based
Acinetobacter baumannii [4] = test: Antibacterial activity against Acinetobacter baumannii isolate 4106 after 16 hrs by broth microdilution assay; format: organism-based
Escherichia coli [5] = test: Antibacterial activity against Escherichia coli ATCC 25922 after 16 hrs by broth microdilution assay; format: organism-based
Escherichia coli [6] = test: Antibacterial activity against Escherichia coli ATCC 25922 expressing mcr1 gene after 16 hrs by broth microdilution assay; format: organism-based; conditions: in vitro
Acinetobacter baumannii [7] = test: Antibacterial activity against Acinetobacter baumannii isolate 5075 after 16 hrs by broth microdilution assay; format: organism-based
Acinetobacter baumannii [8] = test: Antibacterial activity against Acinetobacter baumannii ATCC 19606 after 16 hrs by broth microdilution assay; format: organism-based, ATCC 19606 = CIP 70.34 = JCM 6841
Acinetobacter baumannii [9] = test: Antibacterial activity against Acinetobacter baumannii ATCC 17978 expressing mcr1 gene after 16 hrs by broth microdilution assay; format: organism-based; conditions: in vitro
Klebsiella pneumoniae [10] = test: Antibacterial activity against Klebsiella pneumoniae isolate B9 after 16 hrs by broth microdilution assay; conditions: in vivo
Acinetobacter baumannii [11] = test: Antibacterial activity against Acinetobacter baumannii ATCC 17978 after 16 hrs by broth microdilution assay; format: organism-based
Klebsiella pneumoniae [12] = test: Antibacterial activity against Klebsiella pneumoniae ATCC 2146 expressing NDM1 gene after 16 hrs by broth microdilution assay; format: organism-based
Acinetobacter baumannii [13] = test: Potentiation of colistin-induced antimicrobial activity against Acinetobacter baumannii isolate 4106 after 16 hrs in presence of 0.01% triton X-100 by broth microdilution assay; format: functional, organism-based
Klebsiella pneumoniae [14] = test: Potentiation of colistin-induced antimicrobial activity against Klebsiella pneumoniae isolate B9 after 16 hrs in presence of 0.01% triton X-100 by broth microdilution assay; format: functional, organism-based
Staphylococcus aureus [15] = test: Antibacterial activity against methicillin-resistant Staphylococcus aureus ATCC 43300 after 16 hrs by broth microdilution assay; format: functional; conditions: for MIC: ATCC 43300, 16 h
Staphylococcus aureus [16] = test: Antibiofilm activity against methicillin-resistant Staphylococcus aureus ATCC 43300 assessed induction of dispersion of preformed biofilm after 24 hrs by crystal violet staining based method; format: functional, organism-based; conditions: ATCC 43300, 24 h
Staphylococcus aureus [17] = test: Potentiation of vancomycin-induced antibacterial activity against methicillin-resistant Staphylococcus aureus ATCC 43300 assessed as dispersion of preformed biofilm after 24 hrs by crystal violet staining based method; format: functional, organism-based; conditions: ATCC 43300, 24 h
Acinetobacter baumannii [18] = test: Potentiation of colistin-induced antimicrobial activity against Acinetobacter baumannii ATCC 19606 assessed as fold reduction in colistin MIC after 16 hrs by broth microdilution assay; format: functional, ATCC 19606 = CIP 70.34 = JCM 6841
Procedure, shortened: (§1)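 Analogue at a fixed 60 μM unless otherwise noted, combined with colistin against the Gram-negative strain. Potentiation is read as the fold reduction in colistin MIC relative to colistin alone. A. baumannii 3941/4106 and K. pneumoniae C3/B9 are primary clinical isolates with genomically encoded colistin resistance.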

Acinetobacter baumannii [19] = test: Potentiation of colistin-induced antimicrobial activity against Acinetobacter baumannii ATCC 17978 assessed as fold reduction in colistin MIC after 16 hrs by broth microdilution assay; format: functional; procedure, shortened: as §1
Escherichia coli [20] = test: Potentiation of colistin-induced antimicrobial activity against Escherichia coli ATCC 25922 assessed as fold reduction in colistin MIC after 16 hrs by broth microdilution assay; format: functional; procedure, shortened: as §1

Compound | MIC (Klebsiella pneumoniae [2]) | MIC (Acinetobacter baumannii [3]) | MIC (Acinetobacter baumannii [4]) | MIC (Escherichia coli [5]) | MIC (Escherichia coli [6]) | MIC (Acinetobacter baumannii [7]) | MIC (Acinetobacter baumannii [8]) | MIC (Acinetobacter baumannii [9]) | MIC (Klebsiella pneumoniae [10]) | IC50 (Staphylococcus aureus [1]) | MIC (Acinetobacter baumannii [11]) | MIC (Klebsiella pneumoniae [12]) | also measured
Cc1ccc(S(=O)(=O)n2cc(C(=O)/C=C/N(C)C)c3ccc(I)cc32)cc1 |  |  |  |  |  |  |  |  |  |  |  |  | Activity (Staphylococcus aureus [1]): Active
CCCCn1cc(-c2ccnc(N)n2)c2ccc(Br)cc21.Cl | > 200 µM | > 200 µM | > 200 µM | > 200 µM | > 200 µM | > 200 µM | > 200 µM | > 200 µM | > 200 µM | > 100 µM | > 200 µM | > 200 µM | 
Cl.Nc1nccc(-c2c[nH]c3ccc(Cl)cc23)n1 | > 200 µM | > 200 µM | > 200 µM | > 200 µM | > 200 µM | > 200 µM | > 200 µM | > 200 µM | > 200 µM |  | > 200 µM | > 200 µM | Activity (Staphylococcus aureus [1]): inactive
Cl.Nc1nccc(-c2c[nH]c3ccc(F)cc23)n1 | > 200 µM | > 200 µM | > 200 µM | > 200 µM | > 200 µM | > 200 µM | > 200 µM | > 200 µM | > 200 µM | > 100 µM | > 200 µM | > 200 µM | 
Cc1ccc(S(=O)(=O)n2cc(C(=O)/C=C/N(C)C)c3ccc(F)cc32)cc1 |  |  |  |  |  |  |  |  |  |  |  |  | Activity (Staphylococcus aureus [1]): Active
Nc1nccc(-c2c[nH]c3ccccc23)n1 |  |  |  |  |  |  |  |  |  | > 100 µM |  |  | Activity (Acinetobacter baumannii [13]): inactive; Activity (Klebsiella pneumoniae [14]): inactive; Activity (Staphylococcus aureus [15]): inactive
Cl.Nc1nccc(-c2c[nH]c3cc(I)ccc23)n1 | > 200 µM | > 200 µM | > 200 µM | > 200 µM | > 200 µM | > 200 µM | > 200 µM | > 200 µM | > 200 µM | 42.5 µM | > 200 µM | > 200 µM | MIC (Staphylococcus aureus [15]): > 200 µM
Cc1ccc2[nH]cc(-c3ccnc(N)n3)c2c1.Cl | > 200 µM | > 200 µM | > 200 µM | > 200 µM | > 200 µM | > 200 µM | > 200 µM | > 200 µM | > 200 µM | > 100 µM | > 200 µM | > 200 µM | Activity (Acinetobacter baumannii [13]): inactive; Activity (Klebsiella pneumoniae [14]): inactive; Activity (Staphylococcus aureus [15]): inactive
CCCCCn1cc(-c2ccnc(N)n2)c2cc(Br)ccc21.Cl | > 200 µM | > 200 µM | > 200 µM | > 200 µM | > 200 µM | > 200 µM | > 200 µM | > 200 µM | > 200 µM | > 100 µM | > 200 µM | > 200 µM | 
Cl.Nc1nccc(-c2c[nH]c3ccc(I)cc23)n1 | > 200 µM | > 200 µM | > 200 µM | > 200 µM | > 200 µM | > 200 µM | > 200 µM | > 200 µM | > 200 µM | 49.3 µM | > 200 µM | > 200 µM | MIC (Staphylococcus aureus [15]): 200 µM
Nc1nccc(-c2c[nH]c3cccc(Br)c23)n1 |  |  |  |  |  |  |  |  |  | > 100 µM |  |  | 
Cl.Nc1nccc(-c2c[nH]c3cc(F)ccc23)n1 | > 200 µM | > 200 µM | > 200 µM | > 200 µM | > 200 µM | > 200 µM | > 200 µM | > 200 µM | > 200 µM | > 100 µM | > 200 µM | > 200 µM | 
Nc1nccc(-c2c[nH]c3c(Br)cccc23)n1 |  |  |  |  |  |  |  |  |  | 99.8 µM |  |  | 
Cl.Nc1nccc(-c2cn(Cc3ccccc3)c3ccc(Br)cc23)n1 | > 200 µM | > 200 µM | > 200 µM | > 200 µM | > 200 µM | > 200 µM | > 200 µM | > 200 µM | > 200 µM |  | > 200 µM | > 200 µM | 
CCCn1cc(-c2ccnc(N)n2)c2ccc(I)cc21.Cl | > 200 µM | > 200 µM | > 200 µM | > 200 µM | > 200 µM | > 200 µM | > 200 µM | > 200 µM | > 200 µM |  | > 200 µM | > 200 µM | Activity (Staphylococcus aureus [1]): inactive
Cl.Cn1cc(-c2ccnc(N)n2)c2ccc(Br)cc21 | > 200 µM | > 200 µM | > 200 µM | > 200 µM | > 200 µM | > 200 µM | > 200 µM | > 200 µM | > 200 µM | 59.6 µM | > 200 µM | > 200 µM | MIC (Staphylococcus aureus [15]): 200 µM
Cl.Cn1cc(-c2ccnc(N)n2)c2cc(Br)ccc21 | > 200 µM | > 200 µM | > 200 µM | > 200 µM | > 200 µM | > 200 µM | > 200 µM | > 200 µM | > 200 µM | > 100 µM | > 200 µM | > 200 µM | 
CC(C)Cn1cc(-c2ccnc(N)n2)c2ccc(Br)cc21.Cl | > 200 µM | > 200 µM | > 200 µM | > 200 µM | > 200 µM | > 200 µM | > 200 µM | > 200 µM | > 200 µM | > 100 µM | > 200 µM | > 200 µM | 
CCNc1nccc(-c2cn(C)c3cc(Br)ccc23)n1.Cl | > 200 µM | > 200 µM | > 200 µM | > 200 µM | > 200 µM | > 200 µM | > 200 µM | > 200 µM | > 200 µM |  | > 200 µM | > 200 µM | Activity (Staphylococcus aureus [1]): inactive
Nc1nccc(-c2c[nH]c3ccc(Br)cc23)n1 |  |  |  |  |  |  |  |  |  | 17.9 µM |  |  | EC50 (Staphylococcus aureus [16]): 138 µM; EC50 (Staphylococcus aureus [17]): 92.1 µM; MIC (Staphylococcus aureus [15]): 200 µM (≈ 57.8 µg/mL)
CCn1cc(-c2ccnc(N)n2)c2cc(Br)ccc21.Cl | > 200 µM | > 200 µM | > 200 µM | > 200 µM | > 200 µM | > 200 µM | > 200 µM | > 200 µM | > 200 µM | 66.2 µM | > 200 µM | > 200 µM | MIC (Staphylococcus aureus [15]): 200 µM
CC(C)Cn1cc(-c2ccnc(N)n2)c2cc(Br)ccc21.Cl | > 200 µM | > 200 µM | > 200 µM | > 200 µM | > 200 µM | > 200 µM | > 200 µM | > 200 µM | > 200 µM | > 100 µM | > 200 µM | > 200 µM | fold change (FC) (Acinetobacter baumannii [18]): 16; fold change (FC) (Acinetobacter baumannii [19]): 16; fold change (FC) (Escherichia coli [20]): 16
CCn1cc(-c2ccnc(N)n2)c2ccc(Br)cc21.Cl | > 200 µM | > 200 µM | > 200 µM | > 200 µM | > 200 µM | > 200 µM | > 200 µM | > 200 µM | > 200 µM | 64 µM | > 200 µM | > 200 µM | MIC (Staphylococcus aureus [15]): 200 µM
